Measured values from different studies.
Lines come from different studies, so protocols differ.
Target: Tyrosine-protein kinase Mer (MERTK, Homo sapiens, UniProt Q12866)
Sequence (Q12866 21-999, as in one of the studies): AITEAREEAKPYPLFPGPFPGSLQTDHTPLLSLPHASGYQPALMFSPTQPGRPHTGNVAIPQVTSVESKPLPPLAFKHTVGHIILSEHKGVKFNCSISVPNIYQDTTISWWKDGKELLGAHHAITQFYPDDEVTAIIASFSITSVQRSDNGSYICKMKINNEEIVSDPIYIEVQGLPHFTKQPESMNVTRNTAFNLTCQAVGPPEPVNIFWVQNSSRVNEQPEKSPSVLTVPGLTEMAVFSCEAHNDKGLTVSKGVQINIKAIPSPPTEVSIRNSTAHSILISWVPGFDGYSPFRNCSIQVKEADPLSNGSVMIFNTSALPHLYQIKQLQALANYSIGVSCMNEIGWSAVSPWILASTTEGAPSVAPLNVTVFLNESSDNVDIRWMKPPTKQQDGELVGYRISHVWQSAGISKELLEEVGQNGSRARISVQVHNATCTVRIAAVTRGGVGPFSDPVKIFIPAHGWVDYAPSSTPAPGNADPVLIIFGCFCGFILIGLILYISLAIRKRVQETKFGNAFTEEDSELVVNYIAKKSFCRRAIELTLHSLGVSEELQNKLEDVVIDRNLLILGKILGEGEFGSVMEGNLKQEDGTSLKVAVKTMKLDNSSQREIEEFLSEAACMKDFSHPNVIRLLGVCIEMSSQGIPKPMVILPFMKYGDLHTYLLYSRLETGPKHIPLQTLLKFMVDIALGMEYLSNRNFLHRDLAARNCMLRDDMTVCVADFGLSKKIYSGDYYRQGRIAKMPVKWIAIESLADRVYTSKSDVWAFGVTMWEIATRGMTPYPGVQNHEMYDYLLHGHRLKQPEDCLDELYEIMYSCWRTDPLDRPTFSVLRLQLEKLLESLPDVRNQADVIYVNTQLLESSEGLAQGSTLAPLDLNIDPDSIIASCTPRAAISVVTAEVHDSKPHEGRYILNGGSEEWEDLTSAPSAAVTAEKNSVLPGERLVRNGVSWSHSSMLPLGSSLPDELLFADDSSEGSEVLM

O=C(c1ccc(Nc2nccc(-c3cc4ccccc4s3)n2)cc1)N1CCC(N2CCCC2)CC1  remaining binding (binding, competition with immobilised ligand; 1 µM): 42%
C[C@@H]1CCN(c2nccc(-c3cnn4ncccc34)n2)C1  remaining binding (binding; 1 µM): 100%
CCC(=O)N[C@H]1CC[C@@H](C(=O)N(C)c2ccc(-c3nc4ccccc4o3)cc2)C1  remaining binding (cell-free assay, competition with immobilised ligand; 1 µM): 100%
C=CC(=O)N1CCC(C(=O)NCC(=O)N2CCN(c3nc(-c4cnc(N)nc4C(F)F)nc(N4CCOCC4)n3)CC2)CC1  remaining binding (binding, competition with immobilised ligand; 1 µM): 94%
F[C@@H]1CCN(c2nccc(-c3cnn4ncccc34)n2)C1  remaining binding (binding; 1 µM): 100%
CCc1ccccc1C(=O)Nc1n[nH]c2c(C)c(F)c(C3C(C#N)=C(C)N(C)C(C)=C3C#N)cc12  remaining binding (cell-free assay, competition with immobilised ligand; 1 µM): 80%
O=C(NCCCN1CCOCC1)c1ccc(Nc2ncc(Cl)c(-c3ccc(Cl)s3)n2)cc1  remaining binding (binding, competition with immobilised ligand; 1 µM): 5.5%
CS(=O)(=O)N1CCCC(NC(=O)[C@H](CCC2CCCCC2)NC(=O)c2ccc(CNc3ncnc4c3nnn4-c3ccccc3)cc2)C1 (stereo partly drawn)  remaining binding (cell-free assay, competition with immobilised ligand; 0.1 µM): 91%
COc1ncc2cc3ccccc3nc2c1C#N  remaining binding (cell-free assay, competition with immobilised ligand; 5 µM): 100%
CCCOc1ccc([C@@H]2[C@@H](C(=O)O)[C@H](c3ccc4c(c3)OCO4)CN2CC(=O)Nc2c(CC)cccc2CC)cc1  remaining binding (cell-free assay, competition with immobilised ligand; 1 µM): 97%
O=C(c1ccc(Nc2ncc(Cl)c(-c3ccc(Cl)s3)n2)cc1)N1CCC(N2CCCC2)CC1  remaining binding (binding, competition with immobilised ligand; 1 µM): 4.3%
C[C@@]1(Cc2ccc(C#N)cc2)C(=O)N(c2cc(Cl)cc(Cl)c2)c2ncc(C(=O)NC3(c4nc(C5CCC5)no4)CC3)n21  remaining binding (cell-free assay, competition with immobilised ligand; 1 µM): 100%
O=C(NCC1CCOCC1)c1n[nH]cc1NC(=O)c1c(F)cccc1F  remaining binding (binding, competition with immobilised ligand; 1 µM): 98%
Cc1cnn2ncc(-c3ccnc(N(C)C)n3)c2c1  remaining binding (binding; 1 µM): 100%
C[C@@H](c1ccc(-n2cnc3c(N)ncnc32)cc1)N1CCc2nn(C)c(Cc3ccccc3)c2C1=O  remaining binding (binding, competition with immobilised ligand; 0.1 µM): 100%
N[C@H]1CCN(c2nccc(-c3cnn4ncccc34)n2)C1  remaining binding (binding; 1 µM): 100%
COc1cnc(Nc2cccc(S(N)(=O)=O)c2)nc1N1CCN(c2ccccc2)CC1  remaining binding (binding, competition with immobilised ligand; 1 µM): 65%
CN(C)c1nccc(-c2cnn3ncccc23)n1  remaining binding (binding; 1 µM): 87%
O=C(N[C@H]1CCCCC/C=C\C2C[C@@]2(C(=O)O)NC(=O)[C@@H]2C[C@@H](Oc3ccncc3)CN2C1=O)OC1CCCC1 (stereo partly drawn)  remaining binding (binding, competition with immobilised ligand; 1 µM): 64%
c1cnn2ncc(-c3ccnc(N4CCC45COC5)n3)c2c1  remaining binding (binding; 1 µM): 87%
FC(F)(F)Oc1cccc(-c2cnc3ccc(-c4ccncc4)nn23)c1  remaining binding (cell-free assay, competition with immobilised ligand; 5 µM): 100%
